Assay results pooled from the literature.
SMO: Protein smoothened (SMO, Homo sapiens, UniProt Q99835)
MAPK15: Mitogen-activated protein kinase 15 (MAPK15, Homo sapiens, UniProt Q8TD08)

SMILES | target | assay | conditions | endpoint | result
Nc1ncc(-c2nc(N3CCOCC3)nc(N3CCOCC3)n2)c(C(F)F)n1 | Calcium/calmodulin-dependent protein kinase type IV (CAMK4, Homo sapiens, UniProt Q16566) | binding, competition with immobilised ligand | 10 µM | remaining binding | 66%
O=C1CCC[C@@H]2[C@H]3CCCN4CCC[C@H](CN12)[C@@H]34 | Ubiquitin carboxyl-terminal hydrolase 51 (USP51, Homo sapiens, UniProt Q70EK9) | enzyme activity, inhibitor | 5 µM | inhibition | 0%
CC[C@H](C)[C@@H](C(=O)O[C@@H](CC(C)C)C(=O)N[C@@H](CC(C)C)C(=O)N[C@@H](C)/C=C/C(=O)N1C(=O)C=C(OC)[C@@H]1C)N(C)C | FP2A (Plasmodium falciparum, UniProt Q8I6U4) | enzyme activity, inhibitor, fluorescence | pH 6 | kinact/KI | 58600 M⁻¹ s⁻¹
COc1cc(C(=O)NC(N)=Nc2ccc(C)c(NC(=O)c3ccc(-c4ccccc4)cc3)c2)cc(OC)c1OC | SMO | GTPγS binding, agonist, radiometric | cell membranes | Emax | -88.6%
Cc1ncc(C)n2nc(/C=C/c3nc(N4CCCC4)cc(N4CCOCC4)n3)nc12 | Angiotensin-converting enzyme (ACE, Homo sapiens, UniProt P12821) | enzyme activity, inhibitor | 10 µM | inhibition | -13%
Cc1nn(C)cc1-c1nc2c(N3CCN(Cc4ccc(Cl)cc4)CC3)c(Cl)cnc2[nH]1 | MAPK15 | binding, competition with immobilised ligand | 1 µM | remaining binding | 8.2%
CC1=C2C[C@H]3[C@@H](CC=C4C[C@@H](O)CC[C@@]43C)[C@@H]2CC[C@]12O[C@@H]1C[C@H](C)CN[C@H]1[C@H]2C | Protein smoothened (SMO, Homo sapiens, UniProt Q99835, D473H) | GTPγS binding, agonist, radiometric | cell membranes | Emax | -107%
C#Cc1n[nH]c2c(-c3cn(C(C)c4ccccn4)c(=O)[nH]c3=O)cc(F)cc12 (stereo not drawn) | Fibroblast growth factor receptor 2 (FGFR2, Homo sapiens, UniProt P21802) | enzyme activity, inhibitor | 1 µM | inhibition | -6%
O=C(Nc1cccnn1)N1CCN([C@@H]2CCOc3cc(C(F)(F)F)ccc32)CC1 | Caspase-3 (CASP3, Homo sapiens, UniProt P42574) | cell-free assay, inhibitor | 20 µM | inhibition | 1%
COc1ncccc1-c1cnn2ccc(N3CCN(C(=O)OC(C)C)CC3)nc12 | MAPK15 | binding, competition with immobilised ligand | 1 µM | remaining binding | 78%
CCN(CC)CCCC[C@H](NC(=O)[C@H](CC(C)C)NC(=O)[C@H](C)NC(=O)[C@H](Cc1ccccc1)NC(=O)c1ccc(C(C)(C)C)cc1)C(=O)N[C@@H](CO)C(=O)OC | Bromodomain and PHD finger-containing protein 3 (BRPF3, Homo sapiens, UniProt Q9ULD4) | thermal stability, DSF | 25 µM | ΔTm | 0 °C
Cc1cnc(-c2cc(N3CCN(C(=O)CCS(C)(=O)=O)CC3)ncc2Cl)c(C)c1 | SMO | GTPγS binding, agonist, radiometric | cell membranes | Emax | -60.4%
